From ChEMBL document CHEMBL1671641, “1,5-benzodiazepines, a novel class of hepatitis C virus polymerase nonnucleoside inhibitors” (Antimicrob Agents Chemother, 2008)
One block for each compound: values may come before it. Activity calls are given as the source filed them. The rule behind the calls is not given here.

Key:
[1] = Cytotoxicity against CMV-Luc transfected human HuH7 cells after 5 days; format: cell-based, Huh-7
[2] = molecular target: T1, DNA polymerase alpha catalytic subunit (Homo sapiens, UniProt P09884); assay: Inhibition of human DNA polymerase alpha
T1 sequence (P09884 whole entry): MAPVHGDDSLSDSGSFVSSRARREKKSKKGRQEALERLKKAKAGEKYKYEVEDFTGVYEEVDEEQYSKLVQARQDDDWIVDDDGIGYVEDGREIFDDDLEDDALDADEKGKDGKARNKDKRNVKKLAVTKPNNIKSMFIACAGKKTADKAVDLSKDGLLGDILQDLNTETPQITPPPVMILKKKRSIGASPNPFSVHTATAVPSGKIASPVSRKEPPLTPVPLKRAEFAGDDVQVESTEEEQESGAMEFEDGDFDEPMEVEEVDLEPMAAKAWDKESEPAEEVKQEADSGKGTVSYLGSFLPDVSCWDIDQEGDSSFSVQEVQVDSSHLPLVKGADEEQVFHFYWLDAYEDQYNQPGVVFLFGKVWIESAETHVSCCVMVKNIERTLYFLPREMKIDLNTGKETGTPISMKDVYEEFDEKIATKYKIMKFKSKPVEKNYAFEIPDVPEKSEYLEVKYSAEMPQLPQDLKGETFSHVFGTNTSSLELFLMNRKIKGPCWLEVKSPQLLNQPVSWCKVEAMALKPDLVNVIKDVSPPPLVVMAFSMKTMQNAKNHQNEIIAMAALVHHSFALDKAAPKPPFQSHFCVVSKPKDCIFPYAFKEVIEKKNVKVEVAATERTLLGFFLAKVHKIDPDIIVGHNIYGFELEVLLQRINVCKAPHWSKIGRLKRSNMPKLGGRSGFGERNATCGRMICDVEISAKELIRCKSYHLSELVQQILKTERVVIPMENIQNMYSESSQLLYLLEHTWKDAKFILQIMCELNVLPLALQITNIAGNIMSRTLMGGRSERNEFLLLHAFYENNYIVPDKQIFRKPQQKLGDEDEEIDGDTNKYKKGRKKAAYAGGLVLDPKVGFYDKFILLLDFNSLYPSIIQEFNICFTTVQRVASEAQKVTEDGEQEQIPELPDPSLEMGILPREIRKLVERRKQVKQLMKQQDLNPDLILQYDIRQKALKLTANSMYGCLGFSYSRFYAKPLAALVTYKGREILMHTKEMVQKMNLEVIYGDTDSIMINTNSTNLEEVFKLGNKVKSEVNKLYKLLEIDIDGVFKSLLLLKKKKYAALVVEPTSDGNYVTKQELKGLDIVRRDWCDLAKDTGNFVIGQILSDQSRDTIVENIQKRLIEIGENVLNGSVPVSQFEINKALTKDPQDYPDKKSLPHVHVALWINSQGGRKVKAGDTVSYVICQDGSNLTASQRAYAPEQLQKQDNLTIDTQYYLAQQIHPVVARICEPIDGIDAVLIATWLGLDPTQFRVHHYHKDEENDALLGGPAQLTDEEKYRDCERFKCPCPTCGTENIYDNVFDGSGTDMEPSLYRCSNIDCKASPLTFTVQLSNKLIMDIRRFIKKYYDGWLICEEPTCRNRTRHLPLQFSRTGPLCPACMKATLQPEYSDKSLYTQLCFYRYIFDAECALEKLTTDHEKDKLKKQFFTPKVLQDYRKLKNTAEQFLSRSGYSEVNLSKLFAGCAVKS
Procedure, shortened: (§1)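 Each enzyme–compound pair was tested in duplicate over 0.8 to 100 μM, with 100 μM as the highest dose. Each run included a no-inhibitor control, a solvent dilution (0.016 to 2% DMSO) and the relevant reference inhibitor. Percent inhibition at 100 μM was recorded for polymerase γ.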

[3] = molecular target: T2, DNA polymerase subunit gamma-1 (Homo sapiens) (UniProt P54098); assay: Inhibition of human DNA polymerase gamma at 100 uM; procedure, shortened: as §1
T2 sequence (whole entry): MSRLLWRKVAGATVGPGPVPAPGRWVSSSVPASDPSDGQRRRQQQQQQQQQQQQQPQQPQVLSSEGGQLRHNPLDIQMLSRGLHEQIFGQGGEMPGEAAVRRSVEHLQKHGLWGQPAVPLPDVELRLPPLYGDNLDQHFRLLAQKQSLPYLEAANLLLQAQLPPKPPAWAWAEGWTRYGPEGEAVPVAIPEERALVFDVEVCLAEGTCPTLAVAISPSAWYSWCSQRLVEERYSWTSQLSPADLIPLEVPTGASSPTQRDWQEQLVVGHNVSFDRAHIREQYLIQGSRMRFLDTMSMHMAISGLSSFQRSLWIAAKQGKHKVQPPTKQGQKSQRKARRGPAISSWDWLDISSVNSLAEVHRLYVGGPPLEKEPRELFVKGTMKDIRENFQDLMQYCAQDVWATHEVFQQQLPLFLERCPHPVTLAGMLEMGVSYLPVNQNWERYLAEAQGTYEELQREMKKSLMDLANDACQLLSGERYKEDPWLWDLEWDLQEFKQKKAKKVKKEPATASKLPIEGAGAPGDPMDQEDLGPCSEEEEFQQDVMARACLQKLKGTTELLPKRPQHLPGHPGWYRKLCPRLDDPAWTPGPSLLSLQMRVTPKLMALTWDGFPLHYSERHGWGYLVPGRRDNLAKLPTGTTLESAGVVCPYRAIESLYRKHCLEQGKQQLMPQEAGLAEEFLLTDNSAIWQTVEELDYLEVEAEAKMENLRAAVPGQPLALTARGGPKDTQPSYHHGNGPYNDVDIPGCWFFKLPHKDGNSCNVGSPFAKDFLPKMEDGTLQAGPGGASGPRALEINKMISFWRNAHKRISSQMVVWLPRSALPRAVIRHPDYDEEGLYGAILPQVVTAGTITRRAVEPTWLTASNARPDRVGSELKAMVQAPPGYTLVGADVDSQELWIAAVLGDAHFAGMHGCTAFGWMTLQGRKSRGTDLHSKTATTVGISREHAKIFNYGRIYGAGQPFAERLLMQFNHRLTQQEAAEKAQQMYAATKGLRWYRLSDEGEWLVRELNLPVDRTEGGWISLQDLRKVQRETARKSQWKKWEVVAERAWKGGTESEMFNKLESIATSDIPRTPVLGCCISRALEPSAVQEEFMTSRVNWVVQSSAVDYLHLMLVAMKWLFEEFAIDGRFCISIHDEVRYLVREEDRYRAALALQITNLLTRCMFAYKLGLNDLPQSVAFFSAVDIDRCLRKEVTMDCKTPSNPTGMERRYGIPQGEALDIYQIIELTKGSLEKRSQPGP

[4] = (§2) Cytotoxicity against LTR-Luc transfected human MT4 cells […] after 3 days by ATPLite assay; format: cell-based
[5] = molecular target: T3, DNA polymerase subunit gamma-1 (Homo sapiens, UniProt P54098); assay: Inhibition of human DNA polymerase gamma; procedure, shortened: as §1
T3 sequence (P54098 whole entry): T2 sequence (whole entry)

[6] = molecular target: Human immunodeficiency virus type 1 reverse transcriptase (Human immunodeficiency virus 1, UniProt Q72547); assay: Inhibition of Human immunodeficiency virus 1 reverse transcriptase expressed in Escherichia coli by scintillation proximity assay
Procedure, shortened: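 N-terminal His6 HIV-1 RT was expressed in E. coli BL21(DE3), induced overnight at 37°C with 0.4 mM IPTG. The homodimer was purified by Ni-NTA and heparin chromatography. Activity was measured by scintillation proximity assay at 2.5 nM enzyme, with efavirenz as reference inhibitor.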

[7] = Inhibition of Dengue virus RNA-dependent RNA polymerase; procedure, shortened: as §1
[8] = system: Hepatitis C virus; assay: Antiviral activity against Hepatitis C virus 1b infected in human HuH7 cells assessed as inhibition of viral replication after 3 days by luciferase reporter assay; format: functional, organism-based, Hepacivirus hominis, genotype 1b, Huh-7
Procedure, shortened: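 HCV 1b subgenomic luciferase reporter replicon (clone ET) cells, 2,500 per well, were exposed to a nine-point 1/4 dilution series for 3 days. Replication was read as luciferase activity. Values are means ± SD from 2 to 23 independent experiments run in quadruplicate.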

[9] = molecular target: DNA polymerase beta (Homo sapiens, UniProt P06746); assay: Inhibition of human DNA polymerase beta; procedure, shortened: as §1
[10] = system: Hepatitis C virus; assay: Inhibition of Hepatitis C virus 1b J4 recombinant NS5B Cdelta 21 RNA dependent RNA polymerase mediated formation of first phosphodiester bond during the polymerization reaction at 10 uM after 60 mins; conditions: Hepatitis C virus subtype 1b
Procedure, shortened: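 Buffer was 50 mM HEPES pH 7.5, 5 mM MgCl2, 5 mM MnCl2, 10 mM KCl, 1 mM DTT, at room temperature. In the time course, incubation was lengthened with inhibitor held at 10 μM. Products were phenol-extracted, ethanol-precipitated, denatured 3 min at 95°C, run on 8 M urea–20% polyacrylamide gels, and imaged.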

[11] = system: Hepatitis C virus; assay: Ratio of EC50 for Hepatitis C virus 796 infected in HuH7 cells to EC50 for Hepatitis C virus 796 harboring NNI M414Q mutant site in NS5B infected in HuH7 cells; format: functional, Hepacivirus hominis, Huh-7
Procedure, shortened: (§3)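 NS5B NNI-site mutations were introduced into the genotype 1b ET subgenomic luciferase replicon by site-directed mutagenesis. RNA was made by in vitro transcription and tested in a transient-replication assay.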

[12] = Cytotoxicity against human HEK293T cells after 72 hrs by resazurin assay; format: cell-based, HEK-293T
Procedure, shortened: (§4)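 Cells were tested against eight serial fourfold dilutions for 72 h, at 3,000 cells/well for HEK293T and 4,000 cells/well for HepG2. Viability was read by resazurin staining. Values are means ± SD from two to eight independent experiments in quadruplicate.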

[13] = system: Hepatitis C virus; assay: Ratio of EC50 for Hepatitis C virus 796 infected in HuH7 cells to EC50 for Hepatitis C virus 796 harboring NNI C316Y mutant site in NS5B infected in HuH7 cells; format: functional, Hepacivirus hominis, Huh-7; procedure, shortened: as §3
[14] = Cytotoxicity against human HuH7 cells after 5 days by resazurin assay; format: cell-based, Huh-7; conditions: HuH7 cells
Procedure, shortened: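 Subconfluent HCV 1b subgenomic replicon cells, 500 per well and grown without G418, were incubated for 5 days with eight serial fourfold compound dilutions. Viability was read by resazurin. Values are means ± SD from two to eight independent experiments in quadruplicate.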

[15] = system: MT4; assay: as §2; format: cell-based; conditions: mt4, 72 h, 72 h
[16] = Inhibition of Gamma-aminobutyric acid type-A (GABAA) receptor by radioligand binding assay
Procedure, shortened: (§5)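 Radioligand binding assays for the GABA-A central BZD receptor and the peripheral BZD receptor were run as a single experiment in duplicate.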

[17] = system: Hepatitis C virus; assay: Ratio of EC50 for Hepatitis C virus 796 infected in HuH7 cells to EC50 for Hepatitis C virus 796 harboring NNI Y448A mutant site in NS5B infected in HuH7 cells; format: functional, Hepacivirus hominis, Huh-7; procedure, shortened: as §3
[18] = system: Hepatitis C virus; assay: Ratio of EC50 for Hepatitis C virus 796 infected in HuH7 cells to EC50 for Hepatitis C virus 796 harboring NNI M423T mutant site in NS5B infected in HuH7 cells; format: functional, Hepacivirus hominis, Huh-7; procedure, shortened: as §3
[19] = system: Hepatitis C virus; assay: Ratio of EC50 for Hepatitis C virus 796 infected in HuH7 cells to EC50 for Hepatitis C virus 796 harboring NNI P495L mutant site in NS5B infected in HuH7 cells; format: functional, Hepacivirus hominis, Huh-7; procedure, shortened: as §3
[20] = Cytotoxicity against human HepG2 cells after 72 hrs by resazurin assay; format: cell-based; conditions: HepG2 cells; procedure, shortened: as §4
[21] = system: Hepatitis C virus; assay: Ratio of EC50 for Hepatitis C virus 796 infected in HuH7 cells to EC50 for Hepatitis C virus 796 harboring NNI H95R mutant site in NS5B infected in HuH7 cells; format: functional, Hepacivirus hominis, Huh-7; procedure, shortened: as §3
[22] = molecular target: Translocator protein (Homo sapiens, UniProt P30536); assay: Inhibition of peripheral benzodiazepine BZD receptor by radioligand binding assay; procedure, shortened: as §5
Sequence of Translocator protein (P30536 whole entry): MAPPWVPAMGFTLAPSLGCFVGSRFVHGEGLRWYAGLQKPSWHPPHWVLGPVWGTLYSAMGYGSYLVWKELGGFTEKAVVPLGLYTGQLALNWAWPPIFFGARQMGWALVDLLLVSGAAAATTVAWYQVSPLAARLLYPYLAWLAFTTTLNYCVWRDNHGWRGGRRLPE

[23] = system: Hepatitis C virus; assay: Inhibition of Hepatitis C virus 1b J4 recombinant NS5B Cdelta 21 RNA dependent RNA polymerase overexpressed in Escherichia coli BL21 (DE3) by RdRp primer-dependent transcription assay; design: species or system Hepatitis C virus subtype 1b
[24] = Cytotoxicity against human MT4 cells after 3 days by ATPLite assay; format: cell-based; conditions: MT4 cells
Procedure, shortened: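 MT4 cells, 5,000 per well, were incubated 3 days at 37°C with eight serial fourfold compound dilutions. Cytotoxicity was read as intracellular ATP by ATPlite 1step luminescence. Values are means ± SD from two to eight independent experiments in quadruplicate.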

[25] = system: Hepatitis C virus; assay: Inhibition of Hepatitis C virus 1b J4 recombinant NS5B Cdelta 21 RNA dependent RNA polymerase overexpressed in Escherichia coli BL21 (DE3) assessed as [alpha-33P]UTP incorporation by RdRp primer-independent transcription assay; design: species or system Hepatitis C virus subtype 1b
Procedure, shortened: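 De novo (primer-independent) RdRp assay: 190 nM NS5BΔ21 (1b J4) with 86 nM HCV 3′ UTR template RNA, 0.5 mM each ATP/GTP/CTP, 10 μM UTP plus [α-³³P]UTP, in 20 mM Tris-HCl pH 7.5, 1 mM DTT, 5 mM MgCl₂, 20 mM NaCl. Incubated 2 h at room temperature, stopped with EDTA/tRNA, TCA-precipitated on filters, and scintillation-counted. Quadruplicate.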

IC50 [2]: > 100 µM
inhibition [3]: 30%
IC50 [5]: > 100 µM
IC50 [6]: > 32 µM
IC50 [7]: > 100 µM
EC50 ([8]; Hepatitis C virus, genotype 1b, Huh-7, 72 h): > 32 µM
IC50 [9]: > 100 µM
Compound: CC(=O)N1c2ccccc2NC2=C(C(=O)CC(C)(C)C2)C1c1ccc(Cl)cc1Cl (configuration not stated)
CC50 at 120 h ([1]; CMV-Luc transfected HuH7 cells): 32 µM
CC50 at 72 h [4]: 32 µM

Compound: CC(=O)N1c2ccccc2NC2=C(C(=O)CC(C)(C)C2)C1c1ccc(OCc2ccccc2)c(Cl)c1 (single isomer, unassigned; 4a)
inhibition [10]: Active

Compound: CC(=O)N1c2cccc(O)c2NC2=C(C(=O)CC(C)(C)C2)C1c1ccc(OCc2ccccc2)cc1Cl (single isomer, unassigned; 7a)
fold change (FC) [11]: 10
CC50 ([1]; huh-7, 120 h, 120 h): 12.8 µM
CC50 at 72 h [12]: > 25 µM
fold change (FC) [13]: 10
CC50 at 120 h [14]: 46.2 µM
CC50 [15]: 16.2 µM
IC50 [16]: > 30 µM
fold change (FC) [17]: 10
fold change (FC) [18]: 10
fold change (FC) [19]: 10
CC50 at 72 h [20]: 31.2 µM
fold change (FC) [21]: 10
IC50 [22]: > 30 µM
IC50 [23]: 0.05 µM
EC50 ([8]; huh-7): 1.2 µM
CC50 at 72 h [24]: 56.5 µM
IC50 [25]: 0.05 µM
